In ChEMBL document CHEMBL4699451, “Discovery of BIIB068: A Selective, Potent, Reversible Bruton's Tyrosine Kinase Inhibitor as an Orally Efficacious Agent for Autoimmune Diseases” (J Med Chem, 2020):
pIC50, pKi: −log10 of the molar value.

How the values were obtained:
Cytochrome P450 3A4 [1] = target: T1, Cytochrome P450 3A4 (Homo sapiens, UniProt P08684); test: Inhibition of CYP3A4 in human liver microsomes using midazolam as substrate measured after 15 mins in presence of NADPH by LC-MS/MS analysis; assay type: ADME
[2] = Protein binding in cynomolgus monkey plasma assessed as unbound fraction; assay type: ADME, cell-free, Macaca fascicularis
[3] = Toxicity in Sprague-Dawley rat assessed as effect on CNS administered as single dose; settings: in vivo
Outline: (§1)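 Single-dose CNS and respiratory safety studies in rats.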

Cytochrome P450 2C19 = Cytochrome P450 2C19 (Homo sapiens, UniProt P33261); test: Inhibition of CYP2C19 in human liver microsomes using S-mephenytoin as substrate measured after 30 mins in presence of NADPH by LC-MS/MS analysis; assay type: ADME
[4] = Toxicity in cynomolgus monkey assessed as change in body weight measured up to 13 weeks; set-up: species or system Macaca fascicularis; settings: in vivo, 2184 h
Outline: (§2)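 GLP toxicity studies lasting up to 13 weeks, run in Sprague-Dawley rats and cynomolgus monkeys.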

[5] = In vivo inhibition of BTK-dependent B cell activation in TI-2 antigen/ NP-Ficoll-induced DBA1 mouse immunized model assessed as reduction in anti-NP IgM antibody titer administered orally twice daily for 10 days measured post last dose by ELISA; assay type: functional, organism-based; settings: DBA1, po, 240 h, dose mg/kg 1-50, time 10 day
Cytochrome P450 2D6 = Cytochrome P450 2D6 (Homo sapiens, UniProt P10635); test: Inhibition of CYP2D6 in human liver microsomes using dextromethorphan as substrate measured after 15 mins in presence of NADPH by LC-MS/MS analysis; assay type: ADME
[6] = Half life in human at 10 to 120 mg administered orally using tablet form of sample; assay type: ADME; settings: in vivo, po, dose 10-120 mg
Outline: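 Phase I single ascending dose study in healthy volunteers; oral tablet at 10 mg escalating through a 120 mg cohort; plasma pharmacokinetics followed, median t1/2 reported per cohort.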

[7] = Clearance in rat at 1 mg/kg, iv; assay type: ADME, organism-based; settings: in vivo
[8] = Oral bioavailability in rat at 5 mg/kg; assay type: ADME, organism-based; settings: in vivo
Outline: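 Oral dosing in rats; vehicle 0.1% CMC/0.2% Tween-80.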

[9] = target: T2, Tyrosine-protein kinase BTK (Mus musculus, UniProt P35991); test: In vivo inhibition of BTK in TI-2 antigen/ NP-Ficoll-induced DBA1 mouse immunized model assessed as reduction in BTK phosphorylation administered orally twice daily for 10 days measured post last dose; assay type: functional, organism-based
Outline: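 Female DBA/1 mice, nine per arm, were immunized with 30 µg NP-Ficoll ip on day 0 and dosed PO twice daily for 10 days (1-50 mg/kg/dose) in 0.5% carboxymethylcellulose/0.1% Tween 80. On day 10, serum NP-specific IgM was measured by ELISA on NP-BSA plates (biotin anti-IgM, streptavidin-HRP, ABTS, 405 nm) and titer interpolated against a pooled positive serum standard, reported as reduction vs vehicle. Whole-blood pBTK was taken at pre-last dose and 1 and 4 h post final dose.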

[10] = Half life in dog at 1 mg/kg, iv; assay type: ADME, organism-based, Canis lupus familiaris; settings: in vivo
[11] = Cmax in dog at 5 mg/kg, po; assay type: ADME, organism-based, Canis lupus familiaris; set-up: route oral, dose 5 mg/kg; settings: in vivo
[12] = Stability in rat plasma assessed as parent compound remaining after 6 hrs; assay type: ADME, cell-free; settings: read-out: Stabilty
Outline: (§3)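 Compound incubated in plasma for 6 hours, then percentage of parent compound remaining determined.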

[13] = Genotoxicity in Sprague-Dawley rat assessed as micronuclei formation by micronucleus assay; assay type: toxicity
Outline: (§4)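 In vivo micronucleus test in Sprague-Dawley rats; bone marrow scored for micronuclei, clastogenic activity and disruption of the mitotic apparatus.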

[14] = Oral bioavailability in dog at 5 mg/kg; assay type: ADME, organism-based, Canis lupus familiaris; settings: in vivo
[15] = Aqueous solubility of compound in simulated gastric fluid at pH 2 by HPLC method; assay type: physicochemical
[16] = AUC in rat at 5 mg/kg, po; assay type: ADME, organism-based; set-up: dose 5 mg/kg; settings: in vivo
Cytochrome P450 2B6 = target: T3, Cytochrome P450 2B6 (Homo sapiens, UniProt P20813); test: Induction of CYP2B6 in human hepatocytes up to 50 uM; assay type: ADME, cell-based, Hepatocyte
T3 sequence (P20813 whole entry): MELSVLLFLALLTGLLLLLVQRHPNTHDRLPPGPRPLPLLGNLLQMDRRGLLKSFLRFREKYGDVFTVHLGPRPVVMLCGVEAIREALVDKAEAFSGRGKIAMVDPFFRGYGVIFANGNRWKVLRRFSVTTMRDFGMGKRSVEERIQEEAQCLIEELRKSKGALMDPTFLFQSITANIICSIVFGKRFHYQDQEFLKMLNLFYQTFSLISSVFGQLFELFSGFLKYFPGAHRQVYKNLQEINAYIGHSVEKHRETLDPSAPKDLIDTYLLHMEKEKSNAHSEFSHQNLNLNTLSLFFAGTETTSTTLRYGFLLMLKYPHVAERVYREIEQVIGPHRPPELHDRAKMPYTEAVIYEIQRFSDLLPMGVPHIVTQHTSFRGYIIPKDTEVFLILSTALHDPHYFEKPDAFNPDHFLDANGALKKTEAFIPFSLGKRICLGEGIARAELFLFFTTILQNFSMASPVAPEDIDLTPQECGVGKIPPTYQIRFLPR
Outline: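 Sandwich-cultured human hepatocytes exposed at concentrations up to 50 μM; induction of CYP1A2, 2B6 and 3A4 assessed.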

[17] = Toxicity in Sprague-Dawley rat assessed as change in body weight measured up to 13 weeks; settings: in vivo, 2184 h; outline: as §2
[18] = Drug metabolism in human liver microsomes assessed as oxidation at pyrazole moiety; assay type: ADME, Microsome
[19] = Toxicity in Sprague-Dawley rat assessed as effect on respiratory system administered as single dose; settings: in vivo; outline: as §1
[20] = Toxicity in Sprague-Dawley rat assessed as effect on organ weight measured up to 13 weeks; settings: in vivo, 2184 h; outline: as §2
[21] = Stability in cynomolgus monkey plasma assessed as parent compound remaining after 6 hrs; assay type: ADME, cell-free, Macaca fascicularis; settings: read-out: Stabilty; outline: as §3
[22] = Toxicity in Sprague-Dawley rat assessed as change in ECG measured up to 13 weeks; settings: in vivo, 2184 h; outline: as §2
[23] = Genotoxicity in Sprague-Dawley rat assessed as disruption of mitotic apparatus in bone marrow by micronucleus assay; assay type: toxicity; outline: as §4
[24] = Toxicity in cynomolgus monkey assessed as effect on clinical sign measured up to 13 weeks; set-up: species or system Macaca fascicularis; settings: in vivo, 2184 h; outline: as §2
[25] = Cmax in rat at 5 mg/kg, po; assay type: ADME, organism-based; set-up: route oral, dose 5 mg/kg; settings: in vivo
[26] = Volume of distribution at steady state in rat at 1 mg/kg, iv; assay type: ADME, organism-based; settings: in vivo, read-out: Vdss
Outline: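 Intravenous dosing at 1 mg/kg in male SD rats, measured in triplicate; vehicle 40% NMP solution. Clearance expressed as %Qh.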

[27] = target: T2, Tyrosine-protein kinase BTK; test: Inhibition of BTK in DBA1 mouse whole blood assessed as reduction in BTK phosphorylation; assay type: tissue-based
[28] = Toxicity in cynomolgus monkey assessed as histopathological changes measured up to 13 weeks; set-up: species or system Macaca fascicularis; settings: in vivo, 2184 h; outline: as §2
[29] = Clearance in cynomolgus monkey at 1 mg/kg, iv relative to hepatic blood flow; assay type: ADME, organism-based, Macaca fascicularis; settings: in vivo
[30] = Toxicity in Sprague-Dawley rat assessed as histopathological changes measured up to 13 weeks; settings: in vivo, 2184 h; outline: as §2
[31] = Cmax in cynomolgus monkey at 5 mg/kg, po; assay type: ADME, organism-based, Macaca fascicularis; set-up: route oral, dose 5 mg/kg; settings: in vivo
[32] = Toxicity in Sprague-Dawley rat assessed as effect on gross pathology measured up to 13 weeks; settings: in vivo, 2184 h; outline: as §2
[33] = Lipophilicity, log D of compound by UV-HPLC method; assay type: physicochemical
Cytochrome P450 3A4 [34] = target: T1, Cytochrome P450 3A4; test: Time-dependent inhibition of CYP3A4 in human liver microsomes using testosterone in presence of NADPH by LC-MS/MS analysis; assay type: ADME

T1 sequence (P08684 whole entry): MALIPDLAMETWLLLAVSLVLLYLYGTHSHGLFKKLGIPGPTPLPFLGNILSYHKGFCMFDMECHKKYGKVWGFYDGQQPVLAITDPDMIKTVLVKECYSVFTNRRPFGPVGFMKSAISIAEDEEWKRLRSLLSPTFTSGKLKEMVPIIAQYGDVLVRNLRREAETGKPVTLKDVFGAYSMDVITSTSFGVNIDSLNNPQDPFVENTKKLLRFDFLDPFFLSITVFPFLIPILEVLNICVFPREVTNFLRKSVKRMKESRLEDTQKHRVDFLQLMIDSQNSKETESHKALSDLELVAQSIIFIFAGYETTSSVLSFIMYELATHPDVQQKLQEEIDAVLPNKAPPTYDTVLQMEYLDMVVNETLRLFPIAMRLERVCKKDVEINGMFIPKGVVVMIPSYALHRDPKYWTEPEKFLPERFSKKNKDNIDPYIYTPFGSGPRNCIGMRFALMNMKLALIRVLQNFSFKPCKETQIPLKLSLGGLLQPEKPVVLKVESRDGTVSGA
T2 sequence (P35991 whole entry): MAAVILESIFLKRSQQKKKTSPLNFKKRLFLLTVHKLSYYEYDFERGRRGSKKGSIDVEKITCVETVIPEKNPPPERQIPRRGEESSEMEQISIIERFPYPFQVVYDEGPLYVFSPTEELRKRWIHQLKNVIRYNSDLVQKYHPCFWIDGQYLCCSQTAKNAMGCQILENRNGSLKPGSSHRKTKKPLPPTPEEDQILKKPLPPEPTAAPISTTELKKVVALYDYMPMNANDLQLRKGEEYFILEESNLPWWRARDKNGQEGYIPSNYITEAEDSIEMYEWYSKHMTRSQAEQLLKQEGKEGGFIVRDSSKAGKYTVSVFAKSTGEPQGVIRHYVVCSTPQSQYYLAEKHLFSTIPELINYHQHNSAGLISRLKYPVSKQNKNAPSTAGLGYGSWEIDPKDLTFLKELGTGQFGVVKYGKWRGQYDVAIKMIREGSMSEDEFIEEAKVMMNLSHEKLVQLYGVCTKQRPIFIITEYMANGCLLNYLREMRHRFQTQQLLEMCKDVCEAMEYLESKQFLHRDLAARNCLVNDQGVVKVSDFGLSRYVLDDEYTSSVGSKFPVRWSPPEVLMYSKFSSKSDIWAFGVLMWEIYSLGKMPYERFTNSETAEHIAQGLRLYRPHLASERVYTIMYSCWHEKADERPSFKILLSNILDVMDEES
Sequence of Cytochrome P450 2D6 (P10635 whole entry): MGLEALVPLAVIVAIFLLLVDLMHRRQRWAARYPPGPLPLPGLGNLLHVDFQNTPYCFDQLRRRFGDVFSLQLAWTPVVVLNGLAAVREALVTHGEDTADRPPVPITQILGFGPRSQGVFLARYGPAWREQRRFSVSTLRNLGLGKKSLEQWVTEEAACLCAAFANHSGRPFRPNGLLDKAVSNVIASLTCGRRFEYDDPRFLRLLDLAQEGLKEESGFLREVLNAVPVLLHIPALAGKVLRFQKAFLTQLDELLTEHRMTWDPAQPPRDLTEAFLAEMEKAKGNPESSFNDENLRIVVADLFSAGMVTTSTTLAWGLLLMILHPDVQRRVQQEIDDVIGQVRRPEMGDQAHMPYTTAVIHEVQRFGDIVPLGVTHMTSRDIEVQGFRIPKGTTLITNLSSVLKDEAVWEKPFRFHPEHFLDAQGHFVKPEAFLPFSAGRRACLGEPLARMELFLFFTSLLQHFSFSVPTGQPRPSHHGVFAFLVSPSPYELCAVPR
Sequence of Cytochrome P450 2C19 (P33261 whole entry): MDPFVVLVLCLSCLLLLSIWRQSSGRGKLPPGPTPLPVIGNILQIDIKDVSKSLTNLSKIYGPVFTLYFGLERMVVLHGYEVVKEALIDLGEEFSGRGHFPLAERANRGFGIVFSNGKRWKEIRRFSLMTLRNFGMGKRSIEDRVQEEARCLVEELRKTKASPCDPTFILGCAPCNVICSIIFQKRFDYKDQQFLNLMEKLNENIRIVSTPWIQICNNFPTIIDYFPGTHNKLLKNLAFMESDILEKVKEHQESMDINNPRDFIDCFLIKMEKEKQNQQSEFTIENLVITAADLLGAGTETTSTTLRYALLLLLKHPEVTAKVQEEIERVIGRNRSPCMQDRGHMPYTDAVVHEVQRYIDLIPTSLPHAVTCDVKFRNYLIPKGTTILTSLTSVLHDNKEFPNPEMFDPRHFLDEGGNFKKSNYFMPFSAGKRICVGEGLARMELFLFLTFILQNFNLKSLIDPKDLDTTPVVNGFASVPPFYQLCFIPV

pIC50 (Cytochrome P450 3A4 [1]): < 4.60
fraction unbound [2]: 0.0362
pIC50 (Cytochrome P450 2C19): < 4.60
pIC50 (Cytochrome P450 2D6): < 4.60
half-life [6]: 6 h
clearance [7]: 3 mL/min/kg
bioavailability [8]: 48%
pIC50 [9]: 6.89
half-life [10]: 2.1 h
Cmax [11]: 652 ng/mL
remaining at 6 h [12]: > 95%
bioavailability [14]: 26%
solubility [15]: > 100 µg/mL
AUC [16]: 11900 ng·h/mL
Activity (Cytochrome P450 2B6): Not Active
Drug metabolism [18]: Metabolite_Detected
remaining at 6 h [21]: > 95%
Cmax [25]: 2920 ng/mL
Vd [26]: 0.2 L/kg
pIC50 [27]: 6.77
CL [29]: 26%
Cmax [31]: 282 ng/mL
logD [33]: 2.32
pKi (Cytochrome P450 3A4 [34]): 4.30
SMILES: Cc1cc(-c2ccnc(Nc3cnn(C)c3)n2)ccc1CNC(=O)N1CC(OC(C)C)C1
Activity [3]: Non-Toxic
Activity [4]: Non-Toxic
ED50 [5]: 4.4 mg/kg
Activity [13]: Non-Toxic
Activity [17]: Non-Toxic
Activity [19]: Non-Toxic
Activity [20]: Non-Toxic
Activity [22]: Non-Toxic
Activity [23]: Non-Toxic
Activity [24]: Non-Toxic
Activity [28]: Non-Toxic
Activity [30]: Non-Toxic
Activity [32]: Non-Toxic
